Laboratory results taken from ChEMBL document CHEMBL4732054, “Extension of furopyrimidine nucleosides with 5-alkynyl substituent: Synthesis, high fluorescence, and antiviral effect in the absence of free ribose hydroxyl groups” (Eur J Med Chem, 2021).

Legend:
[1] = Cytotoxicity against human HEL cells assessed as concentration required to cause visible alteration in cell morphology incubated for 3 days by coulter counter method; assay type: cell-based; conditions: time 3 day
In short: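 MCC scored by microscopy in confluent HEL cell cultures as the lowest compound concentration that causes a visible change in cell morphology.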

Human alphaherpesvirus 3 [2] = assay: Antiviral activity against thymidine kinase positive Varicella zoster virus OKA infected in human HEL cells assessed as reduction in virus-induced cytopathogenic effect measured after 3 days coulter counter method; assay type: functional, organism-based; conditions: Human alphaherpesvirus 3, OKA, 72 h
HEL = assay: Cytotoxicity against human HEL cells assessed as reduction in cell growth incubated for 3 days by coulter counter method; assay type: cell-based; conditions: 72 h, time 3 day
In short: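 HEL cells were seeded at 5 × 10^3 cells/well and allowed to grow for 24 h. Medium containing varying compound concentrations was then added, and cells were incubated 3 days at 37 °C. Cell number was counted with a Coulter counter.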

Human alphaherpesvirus 3 [3] = assay: Antiviral activity against thymidine kinase deficient Varicella zoster virus 07-1 infected in human HEL cells assessed as reduction in virus-induced cytopathogenic effect measured after 3 days coulter counter method; assay type: functional, organism-based; conditions: Human alphaherpesvirus 3, 07-1, HEL, 72 h
[4] = Selectivity index, ratio of CC50 for human HEL cells to EC50 for thymidine kinase positive Varicella zoster virus OKA infected in human HEL cells; assay type: toxicity, cell-based; conditions: read-out: Ratio CC50/EC50
In short: (§1)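 VZV plaque reduction in confluent HEL cells: 20 PFU input, 1–2 h adsorption, then unbound virus removed and cells given varying compound concentrations in duplicate. EC50 is the concentration halving plaque number. […] SI = CC50/EC50.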

[5] = Selectivity ratio of EC50 for thymidine kinase deficient Varicella zoster virus 07-1 infected in human HEL cells to EC50 for thymidine kinase positive Varicella zoster virus OKA infected in human HEL cells; assay type: functional
[6] = Selectivity index, ratio of CC50 for human HEL cells to EC50 for thymidine kinase deficient Varicella zoster virus 07-1 infected in human HEL cells; assay type: toxicity, cell-based; conditions: read-out: Ratio CC50/EC50; in short: as §1

Compound | MCC at 72 h [1] [µM] | EC50 (Human alphaherpesvirus 3 [2]) [µM] | CC50 (HEL) [µM] | EC50 (Human alphaherpesvirus 3 [3]) [µM] | selectivity ratio [4] | Ratio EC50 [5] | selectivity ratio [6]
CCCCCc1ccc(-c2oc3nc(=O)n([C@H]4C[C@H](OC(C)=O)[C@@H](COC(C)=O)O4)cc3c2C#CCCO)cc1 | 100 | 4.02 | 2.66 | 13 | ≤ 1 | – | –
CCCCCc1ccc(C#Cc2c(-c3ccc(C)cc3)oc3nc(=O)n([C@H]4C[C@H](OC(C)=O)[C@@H](COC(C)=O)O4)cc23)cc1 | 20 | > 4 | – | > 4 | – | – | –
CC(=O)OCC#Cc1c(-c2ccc(C)cc2)oc2nc(=O)n([C@H]3C[C@H](OC(C)=O)[C@@H](COC(C)=O)O3)cc12 | > 100 | > 100 | – | 100 | – | – | –
CCCCCc1ccc(-c2oc3nc(=O)n([C@H]4C[C@H](OC(C)=O)[C@@H](COC(C)=O)O4)cc3c2C#Cc2ccc(C)cc2)cc1 | 100 | 7.61 | – | > 20 | – | – | –
CC(=O)OC[C@H]1O[C@@H](n2cc3c(C#CCO)c(-c4ccc(C)cc4)oc3nc2=O)C[C@@H]1OC(C)=O | > 100 | 66.9 | – | > 100 | – | – | –
CC(=O)OC[C@H]1O[C@@H](n2cc3c(C#CC4(O)c5ccccc5-c5ccccc54)c(-c4ccc(C)cc4)oc3nc2=O)C[C@@H]1OC(C)=O | 100 | 1.3 | 2.36 | 7.61 | ≤ 1 | – | –
CC(=O)OC[C@H]1O[C@@H](n2cc3c(C#CCCO)c(-c4ccc(C)cc4)oc3nc2=O)C[C@@H]1OC(C)=O | > 100 | 76.5 | – | > 100 | – | – | –
COCC#Cc1c(-c2ccc(C)cc2)oc2nc(=O)n([C@H]3C[C@H](OC(C)=O)[C@@H](COC(C)=O)O3)cc12 | > 100 | 20 | – | 44.7 | – | – | –
CC(=O)OC[C@H]1O[C@@H](n2cc3c(C#Cc4ccc(C)cc4)c(-c4ccc(C)cc4)oc3nc2=O)C[C@@H]1OC(C)=O | 60 | 6.84 | 8.77 | 10.9 | ≤ 1 | – | –
CC(=O)OC[C@H]1O[C@@H](n2cc3c(C#CCCCCn4c5ccccc5c5ccccc54)c(-c4ccc(C)cc4)oc3nc2=O)C[C@@H]1OC(C)=O | 100 | 7.23 | 6.22 | 13.2 | ≤ 1 | – | –
CCCCCc1ccc(C#Cc2c(-c3ccc(CCCCC)cc3)oc3nc(=O)n([C@H]4C[C@H](OC(C)=O)[C@@H](COC(C)=O)O4)cc23)cc1 | 100 | 1.5 | > 100 | 8.94 | 67 | 6 | 11
CCCCCc1ccc(-c2oc3nc(=O)n([C@H]4C[C@H](OC(C)=O)[C@@H](COC(C)=O)O4)cc3c2C#CCO)cc1 | 100 | 7.56 | 3.8 | 13 | ≤ 1 | – | –
CC(=O)OC[C@H]1O[C@@H](n2cc3c(C#CCCN4C(=O)c5ccccc5C4=O)c(-c4ccc(C)cc4)oc3nc2=O)C[C@@H]1OC(C)=O | 100 | 31 | – | 38.1 | – | – | –
Nc1nc2c(ncn2COCCO)c(=O)[nH]1 [ACYCLOVIR] | > 440 | – | > 300 | – | – | – | –
O=c1[nH]c(=O)n([C@H]2C[C@H](O)[C@@H](CO)O2)cc1/C=C/Br [BRIVUDINE] | > 300 | – | > 300 | 12 | – | – | –
